Reference: PMC3943421 (Biochemistry, 2012)
Like-named read-outs stand apart in the source and are kept apart here. Each block holds one compound with its values, some of them ahead of it. Square brackets hold non-standard residues; d marks the D form. Peptide text beside a SMILES is read from it. pY = N[C@@H](Cc1ccc(OP(=O)(O)O)cc1)C(=O)O

Key:
[1] = target: FPRck-inhibited thrombin (anion-binding exosite II) (Homo sapiens, UniProt P00734); assay: Surface plasmon resonance; settings: SPR; for measurable binding to thrombin (in words): HBS-EP+, 25°C (Figure 3)
Procedure, shortened: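 Biotinylated peptides captured on streptavidin chips at 150 RU after three 60 s 1 M NaCl/50 mM NaOH conditioning pulses, with blank reference cells. HBS-EP+ (10 mM HEPES pH 7.4, 150 mM NaCl, 0.05% P20, 3 mM EDTA), 25°C. Serial thrombin injections for 20 s at 50 μl/min, 30 s dissociation, no regeneration. Buffer-only and reference signals subtracted. Equilibrium 1:1 Langmuir Kd from three replicates with fresh dilutions.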

[2] = target: wild-type γ′ peptide (fibrinogen γ′ chain 410-427, both tyrosines phosphorylated); assay: SPR
[3] = target: wild-type γ′ peptide (fibrinogen γ′ chain 410-427, both tyrosines phosphorylated); assay: SPR; remark: listed apart in the source
[4] = target: wild-type γ′ peptide (fibrinogen γ′ chain 410-427, both tyrosines phosphorylated); assay: SPR; remark: listed apart in the source
[5] = target: wild-type γ′ peptide (fibrinogen γ′ chain 410-427, both tyrosines phosphorylated); assay: SPR; remark: listed apart in the source
γ′ analog peptide #2 = assay: SPR
γ′ analog peptide #1 = assay: SPR
[6] = target: γ′ analog peptide #5 (Asp419Asn); assay: SPR
γ′ analog peptide #3 = assay: SPR
[7] = target: γ′ analog peptide #9 (Asp426Asn); assay: SPR
[8] = target: γ′ analog peptide #4 (pTyr418Tyr); assay: SPR
[9] = target: γ′ analog peptide #12 (amino terminal three charges substituted); assay: SPR
γ′ analog peptide #8 = assay: SPR
[10] = target: wild-type γ′ peptide (fibrinogen γ′ chain 410-427, both tyrosines phosphorylated); assay: SPR; remark: listed apart in the source
[11] = target: γ′ analog peptide #13 (carboxyl terminal three charges substituted); assay: SPR
γ′ analog peptide #7 = assay: SPR
[12] = target: γ′ analog peptide #6 (pTyr422Tyr); assay: SPR

Kd ([1]; Kd (mean ± standard error of the mean), [NaCl] 150 mM, 25°C): 488 ± 42 nM
Compound: CC(C)C[C@H](NC(=O)[C@H](CC(=O)O)NC(=O)[C@H](CC(=O)O)NC(=O)[C@H](CCC(=O)O)NC(=O)[C@@H]1CCCN1C(=O)[C@H](Cc1ccc(OP(=O)(O)O)cc1)NC(=O)[C@H](CC(C)C)NC(=O)[C@H](CO)NC(=O)[C@H](CC(=O)O)NC(=O)[C@H](Cc1ccc(OP(=O)(O)O)cc1)NC(=O)[C@H](CCC(=O)O)NC(=O)[C@@H](NC(=O)[C@H](CCC(=O)O)NC(=O)[C@H](C)NC(=O)[C@@H]1CCCN1C(=O)[C@H](Cc1c[nH]cn1)NC(=O)[C@H](CCC(=O)O)NC(=O)[C@@H]1CCCN1)[C@@H](C)O)C(=O)O [Wild-type] (H-PEHPAETE[pY]DSL[pY]PEDDL-OH)

Kd [2]: 488 nM
Kd [3]: 120000 nM
Kd [4]: 18600 nM
Kd [5]: 6050 nM
Kd (γ′ analog peptide #2): 485 nM
Kd (γ′ analog peptide #1): 441 nM
Kd [6]: 705 nM
Kd (γ′ analog peptide #3): 541 nM
Kd [7]: 465 nM
Kd [8]: 583 nM
Kd [9]: 1970 nM
Kd (γ′ analog peptide #8): 608 nM
Kd [10]: 440 nM
Kd [11]: 3190 nM
Kd (γ′ analog peptide #7): 582 nM
Kd [12]: 702 nM
Compound: FPRck-inhibited thrombin (enzyme)

measurable binding to thrombin (in words) [1]: complete absence of measurable binding
Compound: PEHPAETE YNSL YPEDDL [#10]

measurable binding to thrombin (in words) [1]: no measurable interaction with thrombin
Compound: PQHPAQTQpYDSLpYPQNNL [#11]
